From ChEMBL document CHEMBL3745678, “Novel β-Carboline/Hydroxamic Acid Hybrids Targeting Both Histone Deacetylase and DNA Display High Anticancer Activity via Regulation of the p53 Signaling Pathway” (J Med Chem, 2015)
The source made the active and inactive calls. No cut-off for these calls is given here.

Tests used:
HCT-116 [1] = experiment: Induction of PARP cleavage in human HCT116 cells at 1 to 5 uM after 48 hrs by western blot analysis; format: functional, cell-based
Summary of the method: (§1)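 HCT116 cells treated 48 h with or without compound. Western blots probed for Bax, Bcl-2, cleaved caspase-3 and PARP. Band intensities relative to β-actin by densitometry; means ± SD from three separate experiments.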

HCT-116 [2] = experiment: Induction of apoptosis in human HCT116 cells at 5 uM after 48 hrs by annexin V-FITC/propidium iodide staining-based flow cytometric analysis; format: functional
Summary of the method: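 HCT116 cells cultured overnight, then exposed in triplicate for 48 h to 0.1, 1.0 or 5.0 µM, SAHA 5.0 µM or vehicle. Stained with FITC-Annexin V/PI for 15 min at room temperature.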

HCT-116 [3] = experiment: Induction of caspase-3 cleavage in human HCT116 cells at 1 to 5 uM after 48 hrs by western blot analysis; format: functional, cell-based; summary of the method: as §1
[4] = target: Cellular tumor antigen p53 (Homo sapiens) (UniProt P04637); experiment: Activation of p53 in human HCT116 cell at 0.1 to 5 uM after 12 hrs by western blot analysis; format: cell-based; details: HCT-116
Summary of the method: (§2)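 HCT116 cells exposed 12 h to compound or vehicle, then lysed on ice in PBS with 1% NP-40, 0.5% deoxycholate, 0.1% SDS and protease inhibitors. Up to 50 µg protein run on SDS-PAGE and immunoblotted for phospho-p53 (Ser15), p53 and p21. Bands quantified by densitometry against β-actin; mean ± SD of three experiments.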

[5] = Antiproliferative activity against human HCT116 cells assessed as cell viability after 48 hrs by MTT assay; format: functional, cell-based, HCT-116; details: for IC50: Homo sapiens, HCT-116, 48 h
[6] = target: Cellular tumor antigen p53 (Homo sapiens) (UniProt P04637); experiment: Induction of p53 activation in human HCT116 cells assessed as upregulation of p21 expression at 0.1 to 5 uM after 12 hrs by western blot analysis; format: cell-based; details: HCT-116; summary of the method: as §2
HCT-116 [7] = experiment: Induction of DNA damage in human HCT116 cells assessed as histone H2AX phosphorylation at S139 at 1 to 5 uM after 12 hrs by western blot analysis; format: functional, cell-based
Summary of the method: (§3)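 DNA-damage marker. HCT116 cells treated 12 h with compound or vehicle. Lysates immunoblotted with anti-H2AX S139ph, and β-actin served as the control. Relative levels were obtained by densitometric scanning; means ± SD of three separate experiments.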

[8] = target: Cellular tumor antigen p53 (Homo sapiens) (UniProt P04637); experiment: Activation of p53 in human HCT116 cells assessed as p53 phosphorylation at ser15 residue at 0.1 to 5 uM after 12 hrs by western blot analysis; format: cell-based; details: HCT-116; summary of the method: as §2
[9] = Antitumor activity against human HCT116 cells xenografted in BALB/c mouse assessed as tumor weight at 90 mg/kg, po measured twice per week over 22 days (reference value: 1.38 +/- 0.13 g); format: functional, HCT-116
[10] = Cytotoxicity against rat IEC-18 cells assessed as survival after 48 hrs by MTT assay; format: cell-based
Summary of the method: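 HCT116 and rat IEC-18 cells incubated 48 h over a 0–5 µM range. Viability measured by MTT and expressed as % of control. GI50 taken from the inhibition curves; three independent experiments.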

Histone deacetylase 8 = target: T1, Histone deacetylase 8 (Homo sapiens, UniProt Q9BY41); experiment: Inhibition of recombinant human HDAC8 using Boc-Lys (Ac)-AMC as substrate after 60 mins by fluorometric analysis
T1 sequence (Q9BY41 whole entry): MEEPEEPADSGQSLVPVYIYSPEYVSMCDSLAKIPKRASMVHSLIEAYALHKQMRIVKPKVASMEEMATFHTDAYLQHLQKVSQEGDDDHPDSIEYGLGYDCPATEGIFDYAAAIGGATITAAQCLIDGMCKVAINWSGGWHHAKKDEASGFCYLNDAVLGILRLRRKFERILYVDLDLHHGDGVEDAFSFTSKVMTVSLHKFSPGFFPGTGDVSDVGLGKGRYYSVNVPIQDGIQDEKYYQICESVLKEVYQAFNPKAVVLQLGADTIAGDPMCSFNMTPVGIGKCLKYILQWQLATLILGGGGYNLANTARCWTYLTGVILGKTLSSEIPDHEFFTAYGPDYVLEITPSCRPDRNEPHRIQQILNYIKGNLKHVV

Histone deacetylase = experiment: Inhibition of HDAC in human HeLa cell nuclear extract using Boc-Lys (Ac)-AMC as substrate after 60 mins by fluorometric analysis; format: cell-based
HCT-116 [11] = experiment: Potency index, ratio of SAHA IC50 to compound IC50 for human HCT116 cells; format: functional
Summary of the method: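 HCT116 cells seeded at 10^4 cells/ml and adhered overnight, then treated 48 h over a concentration series with 0.1% DMSO as control. MTT readout; IC50 derived from inhibition % = (1 − OD treated/OD control) × 100, three independent measurements. Index = SAHA IC50 ÷ compound IC50.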

SW480 = experiment: Antiproliferative activity against human SW480 cells assessed as cell viability after 48 hrs by MTT assay; format: functional, cell-based; details: SW480, 48 h
[12] = Antiproliferative activity against human SW620 cells assessed as cell viability after 48 hrs by MTT assay; format: functional, cell-based; details: SW-620, 48 h
[13] = target: Cellular tumor antigen p53 (Homo sapiens) (UniProt P04637); experiment: Induction of p53 activation in human HCT116 cells assessed as upregulation of p21 expression at 1 to 5 uM after 12 hrs by western blot analysis; format: cell-based; details: HCT-116; summary of the method: as §2
LoVo = experiment: Antiproliferative activity against human LoVo cells assessed as cell viability after 48 hrs by MTT assay; format: functional, cell-based
[14] = target: T2, Protein deacetylase HDAC6 (Homo sapiens, UniProt Q9UBN7); experiment: Inhibition of recombinant human HDAC6 using Boc-Lys (Ac)-AMC as substrate after 60 mins by fluorometric analysis
T2 sequence (Q9UBN7 whole entry): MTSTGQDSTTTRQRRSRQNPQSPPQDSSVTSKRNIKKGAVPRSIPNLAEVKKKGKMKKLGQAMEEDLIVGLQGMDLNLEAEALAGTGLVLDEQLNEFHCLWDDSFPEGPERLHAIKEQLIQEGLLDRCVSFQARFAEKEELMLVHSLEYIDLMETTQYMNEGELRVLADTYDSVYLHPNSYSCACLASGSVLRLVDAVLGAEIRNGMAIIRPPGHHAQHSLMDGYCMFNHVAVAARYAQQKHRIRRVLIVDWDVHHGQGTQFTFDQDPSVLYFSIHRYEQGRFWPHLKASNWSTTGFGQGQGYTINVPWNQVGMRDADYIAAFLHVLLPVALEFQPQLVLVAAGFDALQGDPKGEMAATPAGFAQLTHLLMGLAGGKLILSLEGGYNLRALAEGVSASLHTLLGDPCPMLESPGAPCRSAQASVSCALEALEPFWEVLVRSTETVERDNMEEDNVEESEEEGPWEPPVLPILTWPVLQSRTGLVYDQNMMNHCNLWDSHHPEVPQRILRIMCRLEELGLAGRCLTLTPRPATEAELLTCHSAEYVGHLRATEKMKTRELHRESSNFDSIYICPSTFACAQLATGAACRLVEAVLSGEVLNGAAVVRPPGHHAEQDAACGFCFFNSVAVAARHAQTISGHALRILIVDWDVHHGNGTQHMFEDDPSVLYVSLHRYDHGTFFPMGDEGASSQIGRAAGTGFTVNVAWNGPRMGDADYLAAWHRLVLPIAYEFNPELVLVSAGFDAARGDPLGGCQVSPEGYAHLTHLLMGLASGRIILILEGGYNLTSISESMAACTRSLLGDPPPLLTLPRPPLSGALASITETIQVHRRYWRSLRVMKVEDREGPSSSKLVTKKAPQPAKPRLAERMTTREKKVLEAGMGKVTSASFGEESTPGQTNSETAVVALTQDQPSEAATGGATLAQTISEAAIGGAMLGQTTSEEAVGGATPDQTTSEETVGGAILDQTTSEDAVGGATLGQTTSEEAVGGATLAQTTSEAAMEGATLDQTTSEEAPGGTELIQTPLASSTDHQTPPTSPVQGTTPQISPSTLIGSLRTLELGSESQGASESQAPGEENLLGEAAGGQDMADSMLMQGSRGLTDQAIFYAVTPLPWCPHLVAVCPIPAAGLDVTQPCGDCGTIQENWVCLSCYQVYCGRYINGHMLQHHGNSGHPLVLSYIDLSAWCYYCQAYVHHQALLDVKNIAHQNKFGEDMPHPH

Histone deacetylase 1 = Histone deacetylase 1 (Homo sapiens, UniProt Q13547); experiment: Inhibition of recombinant human HDAC1 using Boc-Lys (Ac)-AMC as substrate after 60 mins by fluorometric analysis
HCT-116 [15] = experiment: Induction of DNA damage in human HCT116 cells assessed as histone H2AX phosphorylation at S139 after 12 hrs by western blot analysis; format: functional, cell-based; summary of the method: as §3
HCT-116 [16] = experiment: Induction of DNA damage in human HCT116 cells assessed as histone H2AX phosphorylation at S139 at 20 uM after 12 hrs by western blot analysis; format: functional, cell-based
Summary of the method: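 HCT116 cells treated for 12 h, then lysed on ice in PBS with 1% Nonidet P-40, 0.5% sodium deoxycholate, 0.1% SDS and protease inhibitors. Up to 50 µg protein run on SDS-PAGE and blotted to PVDF. Probed overnight at 4 °C with anti-H2AX S139ph, with ECL detection. Band intensity scanned relative to β-actin, three separate experiments.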

Cellular tumor antigen p53 (Homo sapiens), sequence (P04637 whole entry, looked up): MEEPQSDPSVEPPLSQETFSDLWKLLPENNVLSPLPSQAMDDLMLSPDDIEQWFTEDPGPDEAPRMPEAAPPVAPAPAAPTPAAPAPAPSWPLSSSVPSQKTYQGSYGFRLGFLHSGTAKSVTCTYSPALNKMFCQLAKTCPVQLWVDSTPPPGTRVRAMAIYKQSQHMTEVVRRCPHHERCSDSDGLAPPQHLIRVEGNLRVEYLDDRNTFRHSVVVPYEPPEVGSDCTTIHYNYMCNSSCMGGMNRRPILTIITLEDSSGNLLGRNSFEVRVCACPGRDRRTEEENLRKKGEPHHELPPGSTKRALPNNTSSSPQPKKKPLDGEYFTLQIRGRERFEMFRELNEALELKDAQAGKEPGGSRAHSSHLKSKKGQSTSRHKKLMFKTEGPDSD
Histone deacetylase 1, sequence (Q13547 whole entry): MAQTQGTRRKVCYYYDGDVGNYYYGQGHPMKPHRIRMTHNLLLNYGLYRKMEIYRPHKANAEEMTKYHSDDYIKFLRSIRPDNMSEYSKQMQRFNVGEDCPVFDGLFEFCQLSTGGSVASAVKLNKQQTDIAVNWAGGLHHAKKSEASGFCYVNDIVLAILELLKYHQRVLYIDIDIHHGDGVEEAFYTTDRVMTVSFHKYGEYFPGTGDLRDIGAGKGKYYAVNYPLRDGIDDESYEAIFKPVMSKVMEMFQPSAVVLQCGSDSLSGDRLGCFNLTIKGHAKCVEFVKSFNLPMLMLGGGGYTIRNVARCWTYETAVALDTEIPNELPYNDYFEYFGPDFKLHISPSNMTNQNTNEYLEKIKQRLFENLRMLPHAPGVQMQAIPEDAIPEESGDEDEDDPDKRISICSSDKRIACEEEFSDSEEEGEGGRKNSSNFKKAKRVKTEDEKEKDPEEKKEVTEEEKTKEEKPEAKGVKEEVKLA

Q: Which Activity (HCT-116 [1]) does the source give for `O=C(CCCCCCC(=O)Nc1ccccc1)NO` [VORINOSTAT] here?
A: Active

Q: What about the Activity (HCT-116 [2]) of the same molecule?
A: 34.3%

Q: What about the Activity (HCT-116 [3]) of the same molecule?
A: Active

Q: What about the Activity [4] of the same molecule?
A: inactive

Q: What about the GI50 [5] of the same molecule?
A: 4.64 µM

Q: And the Activity [6]?
A: Active

Q: What about the Activity (HCT-116 [7]) of the same molecule?
A: Active

Q: And the Activity [8]?
A: inactive

Q: What about the Activity [9] of the same molecule?
A: 0.62 g

Q: And the GI50 at 48 h [10]?
A: 9.95 µM

Q: Which results are given for `COc1ccc(-c2nc(NC(=O)NCCCC(=O)NO)cc3c4ccccc4n(C)c23)cc1`?
A: IC50 (Histone deacetylase 8): 0.57 µM; IC50 (Histone deacetylase): 0.51 µM; Ratio IC50 (HCT-116 [11]): 4; IC50 (SW480): 3.15 µM; IC50 [5]: 1.33 µM; IC50 [12]: 1.93 µM; Activity [13]: Active; IC50 (LoVo): 3.02 µM; Activity (HCT-116 [7]): Active; IC50 [14]: 0.15 µM; IC50 (Histone deacetylase 1): 0.24 µM; Activity (HCT-116 [15]): Dose-dependent effect

Q: With `COc1ccc2c(c1)[nH]c1c(C)nccc12` [HARMINE] as the molecule, how does the IC50 (Histone deacetylase) read?
A: > 10 µM

Q: What about the Activity (HCT-116 [16]) of the same molecule?
A: Active

Q: What about the IC50 [5] of the same molecule?
A: 46.7 µM

Q: What about the IC50 [12] of the same molecule?
A: 42.8 µM

Q: What about the IC50 (LoVo) of the same molecule?
A: 53.2 µM
